The test system of experiment [1] is Staphylococcus aureus. Kind of experiment: Antimicrobial activity against heterogenous vancomycin-intermediate-, methicillin-resistant Staphylococcus aureus 618 by microdilution method. In kind it is functional. (In general: In broth dilution the organism is exposed to a series of concentrations in liquid medium.)
The subject of experiment [2] is Staphylococcus aureus. Kind of experiment: Antimicrobial activity against heterogenous vancomycin-intermediate-, methicillin-resistant Staphylococcus aureus 618 assessed as time required to induce sub-MIC effect at 0.4 times MIC […] by plate counting method. In kind it is functional. A digest of the protocol:
(§1)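 SME, viable plate count method: no prior drug exposure. About 5 × 10^6 CFU/ml in Mueller-Hinton broth at 35°C received 0.2, 0.3 or 0.4× MIC, alongside a drug-free tube. Counts were taken at the start, then every 2 h until McFarland no. 1 turbidity, as log10 CFU/ml against time. Two separate experiments, each with a new inoculum.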

Experiment [3] deals with Staphylococcus aureus. Kind of experiment: Antimicrobial activity against vancomycin-intermediate-, methicillin-resistant Staphylococcus aureus 555 assessed as time required to induce post antibiotic sub-MIC effect at 0.4 times MIC […] by plate counting method. It counts as functional. In short, it runs like this: (§2)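 PAE was first induced with 10× MIC for 1 h at 35°C (inoculum about 5 × 10^6 CFU/ml, Mueller-Hinton broth) and ended by 1:1,000 dilution. Cultures were then split and given 0.2, 0.3 or 0.4× MIC, with one tube left without drug. Viable counts were taken before exposure, after dilution, then every 2 h until McFarland no. 1 turbidity. Two separate experiments, each with a new inoculum.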

For another experiment, the system named is Streptococcus agalactiae. Kind of experiment: Antimicrobial activity against Streptococcus agalactiae HMC 5 by microdilution method. It counts as functional.
For experiment [4], the system named is Enterococcus faecalis. As to the kind of experiment: Antimicrobial activity against Enterococcus faecalis ATCC 29212 by microdilution method. It counts as functional.
Experiment [5] deals with Enterococcus faecalis. As to the kind of experiment: Antimicrobial activity against Enterococcus faecalis HMC 571 by microdilution method. It counts as functional.
In experiment [6] the test system is Staphylococcus aureus. Kind of experiment: Antimicrobial activity against vancomycin-intermediate-, methicillin-resistant Staphylococcus aureus 1287 assessed as post-antibiotic effect at 10 times MIC pre-exposed to Telavancin for 1 hr by plate counting method. In kind it is functional. In short, it runs like this: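 Viable plate count method in Mueller-Hinton broth. Direct colony suspension inoculum of about 5 × 10^6 CFU/ml was exposed to 10× MIC for 1 h at 35°C in a shaking water bath, then diluted 1:1,000 to remove drug. Counts were taken before exposure, at 0 h, then every 2 h until McFarland no. 1 turbidity. PAE = T − C, the time to a 1 log10 rise versus an unexposed growth control.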

Experiment [7] deals with Enterococcus faecalis. Kind of experiment: Antimicrobial activity against Enterococcus faecalis HMC 571 assessed as post-antibiotic effect at 10 times MIC pre-exposed to Telavancin for 1 hr by plate counting method. It counts as functional. In short, it runs like this: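 Organisms were suspended in Mueller-Hinton broth from overnight blood agar colonies at about 5 × 10^6 CFU/ml. Cultures were exposed to telavancin at 10× MIC for 1 h at 35°C in a shaking water bath, then diluted 1:1,000 to remove the drug, with an untreated growth control. Viable counts were taken before exposure, at 0 h, then every 2 h until McFarland no. 1 turbidity. PAE = T − C, the time to a 1 log10 rise. Two experiments.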

For experiment [8], the system named is Staphylococcus aureus. Kind of experiment: Antimicrobial activity against vancomycin-susceptible-, methicillin-resistant Staphylococcus aureus 1130 assessed as time required to induce sub-MIC effect at 0.2 times MIC exposed for 2 hrs by plate counting method. It counts as functional. A digest of the protocol: (§3)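 Sub-MIC effect: cultures not preexposed to drug were diluted and handled as in the PA-SME procedure in Mueller-Hinton broth with final 0.2, 0.3 or 0.4× MIC, plus a drug-free control. Viable plate counts were taken every 2 h until McFarland 1 turbidity. Duration was derived from growth curves. Two experiments were run, each with a new inoculum.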

Experiment [9] deals with Staphylococcus aureus. As to the kind of experiment: Antimicrobial activity against vancomycin-intermediate-, methicillin-resistant Staphylococcus aureus 1287 assessed as time required to induce sub-MIC effect at 0.2 times MIC […] by plate counting method. In kind it is functional. In short, it runs like this: as §1
The subject of experiment [10] is Staphylococcus aureus. As to the kind of experiment: Antimicrobial activity against vancomycin-intermediate-, methicillin-resistant Staphylococcus aureus 555 assessed as time required to induce post antibiotic sub-MIC effect at 0.2 times MIC […] by plate counting method. In kind it is functional. A digest of the protocol: as §2
In experiment [11] the test system is Enterococcus faecium. Kind of experiment: Antimicrobial activity against Enterococcus faecium HMC 588 assessed as time required to induce post antibiotic sub-MIC effect at 0.2 times MIC pre-exposed to Telavancin […] by plate counting method. It counts as functional. In short, it runs like this: (§4)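 Mueller-Hinton broth cultures of about 5 × 10^6 CFU/ml were pre-exposed to telavancin at 10× MIC for 1 h at 35°C, then diluted 1:1,000. Telavancin was re-added to final 0.2, 0.3 or 0.4× MIC, alongside a drug-free tube. Viable counts were taken before exposure, after dilution, then every 2 h until McFarland no. 1 turbidity. Duration comes from log10 CFU/ml-versus-time plots; two separate experiments with fresh inocula.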

Experiment [12] has as its system Staphylococcus aureus. As to the kind of experiment: Antimicrobial activity against vancomycin-intermediate-, methicillin-resistant Staphylococcus aureus 770 assessed as time required to induce sub-MIC effect at 0.3 times MIC exposed for 2 hrs by plate counting method. It counts as functional. In short, it runs like this: as §1
For experiment [13], the system named is Staphylococcus aureus. As to the kind of experiment: Antimicrobial activity against vancomycin-resistant-, methicillin-resistant Staphylococcus aureus 510 assessed as time required to induce sub-MIC effect at 0.3 times MIC exposed for 2 hrs by plate counting method. In kind it is functional. A digest of the protocol: as §3
The subject of experiment [14] is Enterococcus faecalis. Kind of experiment: Antimicrobial activity against Enterococcus faecalis HMC 571 assessed as time required to induce sub-MIC effect at 0.3 times MIC exposed for 2 hrs by plate counting method. In kind it is functional. In short, it runs like this:
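Unexposed Mueller-Hinton broth cultures (about 5 × 10^6 CFU/ml, 35°C) were handled as in the PA-SME set but without the 10× MIC pre-exposure. They were diluted 1:1,000, then given telavancin at final 0.2, 0.3 or 0.4× MIC, with a drug-free control. Viable counts were taken every 2 h until McFarland no. 1 turbidity. Effect duration comes from log10 CFU/ml-time plots; two separate experiments with new inocula.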

The test system of experiment [15] is Staphylococcus aureus. Kind of experiment: Antimicrobial activity against vancomycin-susceptible-, methicillin-resistant Staphylococcus aureus ATCC 33591 assessed as time required to induce post antibiotic sub-MIC effect at 0.3 times MIC […] by plate counting method. In kind it is functional. A digest of the protocol: (§5)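 After 1 h preexposure to 10× MIC at 35°C and 1:1,000 dilution, cultures were split, and drug was re-added to final 0.2, 0.3 or 0.4× MIC, with a drug-free tube. Viable counts were taken every 2 h until McFarland 1 turbidity. Duration was derived from log10 CFU/ml versus time curves. Two experiments were run, each with a new inoculum.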

In experiment [16] the test system is Staphylococcus aureus. As to the kind of experiment: Antimicrobial activity against vancomycin-susceptible-, methicillin-resistant Staphylococcus aureus 1306 assessed as time required to induce post antibiotic sub-MIC effect at 0.3 times MIC […] by plate counting method. In kind it is functional. A digest of the protocol:
as §5

Experiment [17] deals with Staphylococcus aureus. As to the kind of experiment: Antimicrobial activity against vancomycin-intermediate-, methicillin-resistant Staphylococcus aureus 770 assessed as time required to induce post antibiotic sub-MIC effect at 0.3 times MIC […] by plate counting method. In kind it is functional. A digest of the protocol:
as §2

Experiment [18] concerns Enterococcus faecium. As to the kind of experiment: Antimicrobial activity against Enterococcus faecium HMC 588 assessed as time required to induce post antibiotic sub-MIC effect at 0.3 times MIC […] by plate counting method. It counts as functional. A digest of the protocol:
as §4

The subject of experiment [19] is Staphylococcus aureus. As to the kind of experiment: Antimicrobial activity against vancomycin-intermediate-, methicillin-resistant Staphylococcus aureus 1287 assessed as time required to induce post antibiotic sub-MIC effect at 0.2 times MIC pre-exposed to Telavancin for 1 hr by plate counting method.

For orientation: MIC means the lowest concentration found to suppress growth. A high value points to a less susceptible organism.

Values after ≈ are worked out from the molar mass of the structure shown.

Consider `CCCCCCCCCCNCCN[C@@]1(C)C[C@H](O[C@H]2[C@H](Oc3c4cc5cc3Oc3ccc(cc3Cl)[C@@H](O)[C@@H](NC(=O)[C@@H](CC(C)C)NC)C(=O)N[C@@H](CC(N)=O)C(=O)N[C@H]5C(=O)N[C@H]3C(=O)N[C@H](C(=O)N[C@H](C(=O)O)c5cc(O)c(CNCP(=O)(O)O)c(O)c5-c5cc3ccc5O)[C@H](O)c3ccc(c(Cl)c3)O4)O[C@H](CO)[C@@H](O)[C@@H]2O)O[C@@H](C)[C@H]1O` [TELAVANCIN], for which the MIC against Staphylococcus aureus [1] stood at 0.12 µg/mL (≈ 0.0684 µM); against Streptococcus agalactiae, 0.12 µg/mL (≈ 0.0684 µM); with Enterococcus faecalis [4], 0.25 µg/mL (≈ 0.142 µM); with Enterococcus faecalis [5], 0.25 µg/mL (≈ 0.142 µM). The PAE is 2.3 h in the experiment on Staphylococcus aureus [2]; above 10.3 h in the experiment on Staphylococcus aureus [3]; 1.2 h in the experiment on Staphylococcus aureus [6]; 1.5 h with Enterococcus faecalis [7]; 0 h in the experiment on Staphylococcus aureus [8]; 0 h in the experiment with Staphylococcus aureus [9]. The PAE was 5.9 h in the experiment with Staphylococcus aureus [10]; 1.9 h in the experiment on Enterococcus faecium [11]; 0.8 h in the experiment with Staphylococcus aureus [12]; 2.3 h in the experiment with Staphylococcus aureus [13]; 2.6 h in the experiment on Enterococcus faecalis [14]; above 10 h with Staphylococcus aureus [15]. For the same compound, the PAE in the experiment with Staphylococcus aureus [16] is 5.4 h; in the experiment on Staphylococcus aureus [17] it was 6.3 h; with Enterococcus faecium [18] it was 8.9 h; with Staphylococcus aureus [19], 5.1 h.

(Values after ChEMBL document CHEMBL1629663, “Postantibiotic effects of telavancin against 16 gram-positive organisms” (Antimicrob Agents Chemother, 2009).)
